This note sets out measurements from article PMC7203693 (ACS Omega, 2020).

One data set relates to Aβ1-42. The data set can be described thus: Immunohistochemistry for Aβ1-42 in hippocampus of AD model rats. In kind it is in vivo. As to conditions: AD rats, 10, 20 mg/kg, compared with the model group (p < 0.05). The gist of the method:
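Hippocampal sections from five rats: endogenous peroxidase blocked, 5% normal goat serum in 0.3% Triton/PBS, rabbit anti-Aβ1-42 (1:300) overnight at 4 °C, biotinylated goat anti-rabbit (1:500) 1 h at room temperature, then DAB for 10 min.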

Another data set relates to PC12 cells. The data set can be described thus: Cytotoxicity in PC12 cells. The note with it: 10 μM, 24 h. The class given is cell-based. In short, it runs like this:
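PC12 cells were grown in DMEM with 10% FBS and penicillin/streptomycin (37 °C, 5% CO2), seeded at 10⁵/well and left 24 h. Test compound (DMSO stock diluted in medium) was given at 10 μM for 24 h, with edaravone as positive control. MTT was added for 2 h, formazan was dissolved in DMSO, and absorbance was read at 490 nm.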

The subject of data set [1] is AD model rats. Kind of data set: Bielschowsky silver staining of hippocampus of AD model rats. In kind it is in vivo. The note with it: AD rats, 10, 20 mg/kg, versus AD model group. The gist of the method:
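SD rats (8 weeks, 280 ± 10 g) got bilateral hippocampal Aβ25-35 (10 μg in 2 μL, pre-aggregated 4 days at 37 °C); sham rats got saline. Formalin-fixed paraffin coronal sections (40 μm) were stained by modified Bielschowsky silver (20% AgNO3, ammoniacal silver), and positive neurons were counted at 10 × 40.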

Another data set has as its system ICR mice. Kind of data set: Acute oral toxicity test in mice. The class given is in vivo. As to conditions: for deaths: 10 animals; for deaths / death rate: 14 day. The gist of the method:
(§1)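 ICR mice (18–22 g, half male, half female), seven groups of 10. Single oral gavage of 1310, 1638, 2048, 2560, 3200 or 4000 mg/kg, suspended in 0.5% carboxymethyl cellulose; the control group received vehicle. General behaviour, toxicity signs and mortality were followed for 14 days. LD50 was estimated by log-probit regression of mortality.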

Data set [2] in a line: Acute oral toxicity test in mice. As to conditions: both, ICR, mouse, in vivo, po. The class given is in vivo. In short, it runs like this: as §1
Data set [3] deals with AD model rats. The data set can be described thus: HE staining of hippocampus CA3 region of AD model rats. In kind it is in vivo. As to conditions: AD rats, 5, 10, and 20 mg/kg.
The next data set deals with AChE (Homo sapiens, UniProt P22303). The data set can be described thus: biochemical.
Data set [4] deals with AD model rats. Kind of data set: Open-field test in Aβ25-35-induced AD model rats. In kind it is in vivo. As to conditions: for total distance moved in open field: AD rats, Aβ model group 17.34 ± 3.88. In short, it runs like this: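 After 1 h acclimation, each rat explored a dimly lit 100 × 100 × 50 cm box for 2 min, with 70% ethanol cleaning between trials. Video gave total distance and central-zone time. Mean ± SEM, t-test.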

The test system of data set [5] is AD model rats. The data set can be described thus: Morris water maze in Aβ25-35-induced AD model rats. In kind it is in vivo. As to conditions: compared to the model rats (p < 0.05). The gist of the method: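 Pool 180 cm wide, water at 25 ± 1 °C, hidden platform 2 cm submerged. Training: four 2-min trials daily (30 min apart) for 5 days. Escape latency and swim path were video-tracked. Probe trial: platform removed, 2-min swim, crossings counted. Mean ± SEM, t-test.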

The test system of data set [6] is AD model rats. Kind of data set: Nissl staining of hippocampal CA1 region of AD model rats. The class given is in vivo. As to conditions: 10 and 20 mg/kg groups. The gist of the method: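 Brains were paraformaldehyde-postfixed and cryoprotected in 30% sucrose. Frozen 25 μm hippocampal sections were stained with 2% cresyl violet for 5 min. Necrotic CA1 cells were counted by light microscopy (n = 5 rats/group, three sections per rat).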

The mark [7] stands for this setting: mice, single oral dose 1310 mg/kg.
[8] abbreviates: mice, single oral dose 1638 mg/kg.
Setting [9] is: mice, single oral dose 2048 mg/kg.
[10] abbreviates: mice, single oral dose 2560 mg/kg.
Where [11] appears, read: mice, single oral dose 3200 mg/kg.
Setting [12] is: mice, single oral dose 4000 mg/kg.

AChE, sequence (P22303 32-614): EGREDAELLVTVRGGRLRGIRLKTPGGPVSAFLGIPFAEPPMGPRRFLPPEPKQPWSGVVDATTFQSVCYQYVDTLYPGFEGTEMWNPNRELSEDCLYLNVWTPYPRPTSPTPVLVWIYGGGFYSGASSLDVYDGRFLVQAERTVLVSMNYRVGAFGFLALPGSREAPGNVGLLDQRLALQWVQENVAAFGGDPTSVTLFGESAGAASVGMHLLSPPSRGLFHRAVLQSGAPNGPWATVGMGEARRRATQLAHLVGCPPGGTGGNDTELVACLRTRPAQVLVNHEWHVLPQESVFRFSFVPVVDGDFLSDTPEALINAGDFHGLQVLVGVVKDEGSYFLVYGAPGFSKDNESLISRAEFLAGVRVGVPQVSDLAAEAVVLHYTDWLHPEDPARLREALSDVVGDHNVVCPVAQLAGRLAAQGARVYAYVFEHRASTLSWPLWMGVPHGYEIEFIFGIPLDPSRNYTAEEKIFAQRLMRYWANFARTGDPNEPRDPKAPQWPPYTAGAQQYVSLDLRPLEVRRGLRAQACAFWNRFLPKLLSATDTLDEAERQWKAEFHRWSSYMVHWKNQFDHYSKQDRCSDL

A word on the LD50: it is the dose at which mortality reaches 50%. A higher LD50 goes with lower toxicity. In general, IC50 refers to the midpoint of a concentration-inhibition curve. Low values mean higher potency, high ones lower potency. With `COc1c(OC(=O)N(C)c2ccccc2)cc2oc3cc4c(c(O)c3c(=O)c2c1CC=C(C)C)C=CC(C)(C)O4` [AMG-1, 5-Hydroxy-8-methoxy-2,2-dimethyl-7-(3-methylbut-2-en-1-yl)-6-oxo-2,6-dihydropyrano[3,2-b]xanthen-9-yl methyl(phenyl)carbamate], the “expression of Aβ1-42 in hippocampus (immunohistochemistry)” value in the data set with Aβ1-42 was “significantly reduced expression”. The “inhibition ratio (cytotoxic effect, cell proliferation)” value (shortened to “inhibition ratio”) in the data set with PC12 cells is 7.2%. Moreover, the “number of senile plaques in hippocampus (silver staining)” value with AD model rats [1] was “less”. In the data set on ICR mice (level of 20 mg/kg or less), the “toxicity at the dose for administration” value is listed as “no obvious toxicity”. Further, the signs of toxicity result in the data set with ICR mice (mice, acute oral toxicity experiment period) was “messy furs and loose gray stool around the anus”. For the same compound, the “time found dead after administration” value in the data set on ICR mice (mice, highest dosed group 4000 mg/kg oral) lay within 16 to 48 h. In addition, the deaths in the data set with ICR mice (setting [7]) worked out at 0; in the data set with ICR mice (setting [8]), 1; in the data set on ICR mice (setting [9]), 4; in the data set with ICR mice (setting [10]) it was 6; in the data set with ICR mice (setting [11]), 7; with ICR mice (setting [12]), 9. Further, the death rate was 0% in the data set with ICR mice (setting [7]); 10% with ICR mice (setting [8]); 40% in the data set with ICR mice (setting [9]); 60% in the data set on ICR mice (setting [10]); 70% in the data set with ICR mice (setting [11]); 90% with ICR mice (setting [12]). Moreover, the LD50 at 14 day in data set [2] was 2470 mg/kg. Moreover, in the data set on AD model rats [3], the “pyramidal cell morphology and density, hippocampus CA3 (HE staining)” value was “better cell morphology and density than those in the model group”. The compound further displayed an IC50 at AChE of 52.6 ± 11.3 µM. In addition, the “time spent in the central zone in open field” value with AD model rats [4] (AD rats, 5, 10, 20 mg/kg oral 30 days, compared to the Aβ model group) was “dose-dependent increase”. In the data set on AD model rats [4] (AMG-1 20 mg/kg oral once daily 30 days), the “total distance moved in open field” value came to 28.55 ± 6.87 m. Also, the “time in the target quadrant” value with AD model rats [5] (probe trial) was “significantly more time”. Also, in the data set with AD model rats [5] (probe trial), the “time to reach the place of the removed platform” value is “significantly less time”. The “escape latency in Morris water maze” value with AD model rats [5] (retention phase) is given as “significant improvements”. The “total distance traveled in Morris water maze” value in the data set on AD model rats [5] (retention phase) is “significant improvements”. The “neuronal damage in hippocampal CA1 (Nissl staining)” value with AD model rats [6] was “significantly attenuated”.

For `CCN(C(=O)Oc1cc2oc3cc4c(c(O)c3c(=O)c2c(CC=C(C)C)c1OC)C=CC(C)(C)O4)c1ccccc1` [AMG-2, 5-Hydroxy-8-methoxy-2,2-dimethyl-7-(3-methylbut-2-en-1-yl)-6-oxo-2,6-dihydropyrano[3,2-b]xanthen-9-yl ethyl(phenyl)carbamate], the “inhibition ratio” value with PC12 cells worked out at 6.7%. Further, the midpoint of inhibition against AChE, the IC50, lay at 35.1 ± 9.38 µM.

Take `COc1c(OC(=O)N(C)c2ccccc2C)cc2oc3cc4c(c(O)c3c(=O)c2c1CC=C(C)C)C=CC(C)(C)O4` [AMG-3, 5-Hydroxy-8-methoxy-2,2-dimethyl-7-(3-methylbut-2-en-1-yl)-6-oxo-2,6-dihydropyrano[3,2-b]xanthen-9-yl methyl(o-tolyl)carbamate]: the “inhibition ratio” value with PC12 cells turned out to be 5.9%. The IC50 on AChE came to 32.9 ± 7.78 µM.

Consider `COc1cc2c(cc1OC)C(=O)C(CC1CCN(Cc3ccccc3)CC1)C2` (stereo not drawn) [donepezil, reference compound], for which the “total distance moved in open field” value in the data set with AD model rats [4] (donepezil 1 mg/kg oral once daily 30 days) was determined as 31.37 ± 7.14 m.

`CC1=NN(c2ccccc2)C(=O)C1` [edaravone, reference compound]: in the data set with PC12 cells, the “inhibition ratio” value is on record as 0%.

Take `COc1c(O)cc2oc3cc(O)c(CC=C(C)C)c(O)c3c(=O)c2c1CC=C(C)C` [α-M, 1,3,6-trihydroxy-7-methoxy-2,8-bis(3-methylbut-2-en-1-yl)-9H-xanthen-9-one, reference compound]: the “inhibition ratio” value in the data set on PC12 cells is on record as 73.1%. On AChE, this compound displayed an IC50 of 34.3 ± 6.06 µM.
